Experimental data from publication PMC7449315 (Journal for Immunotherapy of Cancer, 2020).
“And” between values parts separate entries of the source, which are not always exact repeats. Equal values may be shown once. Marks after values point to notes of the source that are not given here.

Columns and labels:
[1] = M4112 levels in plasma, liver and tumor of mice bearing MC38 tumors; format: in vivo; conditions: MC38 tumor-bearing mice
Procedure, shortened: (§1)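 Female adult C57BL/6 mice were inoculated subcutaneously with 0.5×10^6 IDO1-expressing MC38 colon carcinoma cells. At average tumor volumes of about 200–250 mm3 they received a single oral dose of the test compound (30, 75 or 200 mg/kg) or vehicle. Plasma, liver and tumor were sampled at 1, 2, 4, 8 and 24 h. Drug, kynurenine and tryptophan were measured by LC-MS/MS, and the kynurenine:tryptophan ratio was derived. Data are mean±SEM.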

[2] = biological target: tumor IDO1 (Mus musculus, UniProt P28776); format: in vivo; conditions: MC38 tumor-bearing mice; 30, 75 or 200 mg/kg
Sequence of tumor IDO1 (P28776 whole entry): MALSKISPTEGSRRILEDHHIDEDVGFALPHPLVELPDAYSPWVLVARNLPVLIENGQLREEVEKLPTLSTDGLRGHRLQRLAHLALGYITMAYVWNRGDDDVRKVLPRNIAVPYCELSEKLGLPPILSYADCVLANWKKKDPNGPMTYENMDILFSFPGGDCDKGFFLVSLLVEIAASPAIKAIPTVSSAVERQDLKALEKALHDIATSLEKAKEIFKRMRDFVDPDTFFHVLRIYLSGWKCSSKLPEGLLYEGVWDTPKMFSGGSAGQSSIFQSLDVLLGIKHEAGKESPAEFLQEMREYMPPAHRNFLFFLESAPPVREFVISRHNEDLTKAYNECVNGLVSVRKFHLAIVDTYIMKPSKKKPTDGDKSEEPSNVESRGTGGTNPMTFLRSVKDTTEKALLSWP
Procedure, shortened: as §1

[3] = phase I trial: plasma pharmacokinetics; format: in vivo, human
Procedure, shortened: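 Patients were dosed orally twice daily. Blood was sampled on cycle 1 days 1 and 15 (predose and 0.5, 1, 2, 3, 4, 6 and 8 h postdose), on day 8 (predose), and on cycle 2 day 1 (predose and 2 h). Plasma drug levels were measured by LC-MS/MS. Non-compartmental analysis gave Cmax, tmax and AUC0–8, dose-normalized values, predose concentrations and day 15/day 1 accumulation. Dose proportionality was tested with a power model.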

[4] = biological target: IDO1 (Homo sapiens, UniProt P14902); assay: IDO1 activity in ex vivo LPS-stimulated whole blood from M4112-treated patients
Sequence of IDO1 (P14902 whole entry): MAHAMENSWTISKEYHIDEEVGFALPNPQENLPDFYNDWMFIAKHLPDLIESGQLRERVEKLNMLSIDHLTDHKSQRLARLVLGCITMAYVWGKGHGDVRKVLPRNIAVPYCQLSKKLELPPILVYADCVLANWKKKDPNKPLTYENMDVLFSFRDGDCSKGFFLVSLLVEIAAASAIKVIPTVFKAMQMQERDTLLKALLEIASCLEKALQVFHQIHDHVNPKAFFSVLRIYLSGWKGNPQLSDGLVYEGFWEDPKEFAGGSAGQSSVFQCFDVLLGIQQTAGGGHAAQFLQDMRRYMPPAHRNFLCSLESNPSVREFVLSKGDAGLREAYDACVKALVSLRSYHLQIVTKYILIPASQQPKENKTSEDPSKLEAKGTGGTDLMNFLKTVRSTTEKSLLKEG

[5] = tested on: kynurenine and tryptophan in the plasma; assay: phase I trial: plasma kynurenine and tryptophan; format: in vivo, human
Procedure, shortened: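 In this open-label dose-escalation study, patients received the test compound orally twice daily (100–800 mg, three per cohort, 28-day cycles). Plasma was collected on cycle 1 day 1 and day 15 (predose and 1, 2, 4 and 6 h postdose), day 8 (predose), and cycle 2 day 1 (predose and 2 h). Kynurenine and tryptophan were quantified by LC-MS/MS, ratios were calculated, and values were normalized to baseline.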

[6] = tested on: advanced solid tumors; assay: phase I trial: preliminary antitumor activity; format: in vivo, human
Procedure, shortened: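 Patients with advanced solid tumors received twice-daily oral doses in 28-day cycles. CT or MRI was done at baseline and within 7 days before day 1 of cycles 3, 5 and 7, then every three cycles. The investigator assessed objective response, best overall response, disease control and progression-free survival per RECIST 1.1. Binary endpoints used exact Clopper-Pearson 95% CI and PFS used Kaplan-Meier.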

[7] = 100 to 600 mg two times per day, day 15
[8] = Cycle 1, day 1, 100 mg two times per day, n=3, geometric mean (CV%)
[9] = Cycle 1, day 1, 200 mg two times per day, n=3, geometric mean (CV%)
[10] = Cycle 1, day 1, 400 mg two times per day, n=3, geometric mean (CV%)
[11] = Cycle 1, day 1, 600 mg two times per day, n=3, geometric mean (CV%)
[12] = Cycle 1, day 1, 800 mg two times per day, n=3, geometric mean (CV%)
[13] = Cycle 1, day 8, 100 mg two times per day, n=3, geometric mean (CV%)
[14] = Cycle 1, day 8, 200 mg two times per day, n=3, geometric mean (CV%)
[15] = Cycle 1, day 8, 400 mg two times per day, n=3, geometric mean (CV%)
[16] = Cycle 1, day 8, 600 mg two times per day, n=3, geometric mean (CV%)
[17] = Cycle 1, day 8, 800 mg two times per day, n=3, geometric mean (CV%)
[18] = Cycle 1, day 15, 100 mg two times per day, n=3, geometric mean (CV%)
[19] = Cycle 1, day 15, 200 mg two times per day, n=3, geometric mean (CV%)
[20] = Cycle 1, day 15, 400 mg two times per day, n=3, geometric mean (CV%)
[21] = Cycle 1, day 15, 600 mg two times per day, n=3, geometric mean (CV%)
[22] = Cycle 1, day 15, 800 mg two times per day, n=1, individual value
[23] = Cycle 2, day 1, 100 mg two times per day, n=3, geometric mean (CV%)
[24] = Cycle 2, day 1, 200 mg two times per day, n=2, individual values
[25] = Cycle 2, day 1, 400 mg two times per day, n=3, geometric mean (CV%)
[26] = Cycle 2, day 1, 600 mg two times per day, n=2, individual values
[27] = Cycle 2, day 1, 800 mg two times per day, n=1, individual value

Compound: NS(=O)(=O)[C@H]1CC[C@](F)(CC[C@H]2c3ccccc3-c3cncn32)CC1 [M4112]
- exposure to M4112 in the liver compared with both the plasma and the tumor [1]: approximately 10 fold
- concentration of M4112 in the tumor by 24 hours post-treatment ([1]; single oral dose): decreased to baseline levels
- time at which the concentration of M4112 in the tumor peaked ([1]; single oral dose 30, 75 or 200 mg/kg, post-treatment): 1 to 2 h
- kynurenine:tryptophan ratio in the liver and plasma [2]: dose-dependent reduction
- increase of mean exposure with dose [3, 7]: greater than dose-proportional
- slope estimate of dose proportionality (power model) [3, 7]: 1.46–1.67
- accumulation / autoinduction following two times per day dosing ([3]; 100–600 mg dose range): no appreciable accumulation or evidence of autoinduction
- AUC0–8 [3, 8]: 3550 (14.4) ngxh/mL
- AUC0–8/dose [3, 8]: 35.5 (14.4) ngxh/mL/mg
- Cmax [3, 8]: 806 (9.9) ng/mL
- Cmax/dose [3, 8]: 8.06 (9.9) ng/mL/mg
- tmax ([3]; Cycle 1, day 1, 100 mg two times per day, n=3, median (min, max)): 1.08 (1.08, 2.12) hours
- AUC0–8 [3, 9]: 8740 (13.6) ngxh/mL
- AUC0–8/dose [3, 9]: 43.7 (13.6) ngxh/mL/mg
- Cmax [3, 9]: 2110 (13.6) ng/mL
- Cmax/dose [3, 9]: 10.5 (13.6) ng/mL/mg
- tmax ([3]; Cycle 1, day 1, 200 mg two times per day, n=3, median (min, max)): 2.10 (2.07, 3.08) hours
- AUC0–8 [3, 10]: 27,700 (21.4) ngxh/mL
- AUC0–8/dose [3, 10]: 69.1 (21.4) ngxh/mL/mg
- Cmax [3, 10]: 7670 (39.6) ng/mL
- Cmax/dose [3, 10]: 19.2 (39.6) ng/mL/mg
- tmax ([3]; Cycle 1, day 1, 400 mg two times per day, n=3, median (min, max)): 1.08 (1.07, 1.08) hours
- AUC0–8 [3, 11]: 50,400 (7.7) ngxh/mL
- AUC0–8/dose [3, 11]: 84.0 (7.7) ngxh/mL/mg
- Cmax [3, 11]: 11,700 (24.6) ng/mL
- Cmax/dose [3, 11]: 19.6 (24.6) ng/mL/mg
- tmax ([3]; Cycle 1, day 1, 600 mg two times per day, n=3, median (min, max)): 1.00 (0.97, 1.07) hours
- AUC0–8 [3, 12]: 14,600 (85.1) ngxh/mL
- AUC0–8/dose [3, 12]: 18.2 (85.1) ngxh/mL/mg
- Cmax [3, 12]: 2770 (83.6) ng/mL
- Cmax/dose [3, 12]: 3.47 (83.6) ng/mL/mg
- tmax ([3]; Cycle 1, day 1, 800 mg two times per day, n=3, median (min, max)): 2.08 (2.07, 4.12) hours
- Cpre [3, 13]: 156 (58.2) ng/mL
- Cpre/dose [3, 13]: 1.56 (58.2) ng/mL/mg
- Cpre [3, 14]: 96.5 (85.0) ng/mL
- Cpre/dose [3, 14]: 0.482 (85.0) ng/mL/mg
- Cpre [3, 15]: 1240 (51.6) ng/mL
- Cpre/dose [3, 15]: 3.11 (51.6) ng/mL/mg
- Cpre [3, 16]: 4410 (54.5) ng/mL
- Cpre/dose [3, 16]: 7.35 (54.5) ng/mL/mg
- Cpre [3, 17]: 5200 (105.4) ng/mL
- Cpre/dose [3, 17]: 6.50 (105.4) ng/mL/mg
- AUC0–8 [3, 18]: 4790 (25.4) ngxh/mL
- AUC0–8/dose [3, 18]: 47.9 (25.4) ngxh/mL/mg
- Cmax [3, 18]: 975 (34.9) ng/mL
- Cmax/dose [3, 18]: 9.75 (34.9) ng/mL/mg
- Cpre [3, 18]: 221 (20.5) ng/mL
- Cpre/dose [3, 18]: 2.21 (20.5) ng/mL/mg
- tmax ([3]; Cycle 1, day 15, 100 mg two times per day, n=3, median (min, max)): 3.08 (2.12, 4.13) hour
- AUC0–8 [3, 19]: 7580 (11.5) ngxh/mL
- AUC0–8/dose [3, 19]: 37.9 (11.5) ngxh/mL/mg
- Cmax [3, 19]: 1720 (20.5) ng/mL
- Cmax/dose [3, 19]: 8.58 (20.5) ng/mL/mg
- Cpre [3, 19]: 199 (53.9) ng/mL
- Cpre/dose [3, 19]: 0.997 (53.9) ng/mL/mg
- tmax ([3]; Cycle 1, day 15, 200 mg two times per day, n=3, median (min, max)): 2.10 (1.00, 6.08) hour
- AUC0–8 [3, 20]: 31,500 (28.8) ngxh/mL
- AUC0–8/dose [3, 20]: 78.8 (28.8) ngxh/mL/mg
- Cmax [3, 20]: 6560 (27.4) ng/mL
- Cmax/dose [3, 20]: 16.4 (27.4) ng/mL/mg
- Cpre [3, 20]: 1630 (45.7) ng/mL
- Cpre/dose [3, 20]: 4.08 (45.7) ng/mL/mg
- tmax ([3]; Cycle 1, day 15, 400 mg two times per day, n=3, median (min, max)): 1.08 (0.50, 3.00) hour
- AUC0–8 [3, 21]: 59,500 (12.7) ngxh/mL
- AUC0–8/dose [3, 21]: 99.2 (12.7) ngxh/mL/mg
- Cmax [3, 21]: 12,100 (2.2) ng/mL
- Cmax/dose [3, 21]: 20.2 (2.2) ng/mL/mg
- Cpre [3, 21]: 3380 (42.4) ng/mL
- Cpre/dose [3, 21]: 5.63 (42.4) ng/mL/mg
- tmax ([3]; Cycle 1, day 15, 600 mg two times per day, n=3, median (min, max)): 1.03 (0.93, 2.17) hour
- AUC0–8 [3, 22]: 93,200† ngxh/mL
- AUC0–8/dose [3, 22]: 116† ngxh/mL/mg
- Cmax [3, 22]: 21,100† ng/mL
- Cmax/dose [3, 22]: 26.4† ng/mL/mg
- Cpre [3, 22]: 9810† ng/mL
- Cpre/dose [3, 22]: 12.3† ng/mL/mg
- tmax [3, 22]: 2.00† hour
- Cpre [3, 23]: 128 (67.7) ng/mL
- Cpre/dose [3, 23]: 1.28 (67.7) ng/mL/mg
- Cpre [3, 24]: 83.3 ng/mL and 85.2 ng/mL
- Cpre/dose [3, 24]: 0.417 ng/mL/mg and 0.426 ng/mL/mg
- Cpre [3, 25]: 957 (72.1) ng/mL
- Cpre/dose [3, 25]: 2.39 (72.1) ng/mL/mg
- Cpre [3, 26]: 1910 ng/mL and 2560 ng/mL
- Cpre/dose [3, 26]: 3.18 ng/mL/mg and 4.27 ng/mL/mg
- Cpre [3, 27]: 8560† ng/mL
- Cpre/dose [3, 27]: 10.7† ng/mL/mg
- tmax ([3]; across all dose levels on both days 1 and 15, approximately): 1 to 3 h
- M4112 exposure of the 800 mg two times per day cohort ([3]; cycle 1, day 1): initially lower than that of the other dose groups
- IDO1 activity inhibited ([4]; 800 mg two times per day, throughout the dosing interval): Approximately 90%
- IDO1 inhibition in ex vivo stimulated blood ([4]; across all doses tested): rapid onset of IDO1 inhibition
- time of maximum IDO1 inhibition ([4]; post-M4112 administration): 1 to 4 h
- dose dependence of IDO1 inhibition ([4]; steady state): trend toward dose-dependent IDO1 inhibition
- plasma kynurenine:tryptophan ratio ([5]; cycle 1 day 1, after 6 hours): decrease
- decrease in plasma kynurenine levels ([5]; day 1 of cycle 1, up to 6 hours after the first dose, all dose levels): 12%–35
- plasma tryptophan levels ([5]; day 1 of cycle 1, 200 mg two times per day and above): increased
- plasma kynurenine levels ([5]; day 15 of cycle 1): returned to at least baseline levels
- best overall response stable disease, patients ([6]; 9 of 15 patients): 60.0%
- median progression-free survival ([6]; 15 patients): 3.7 months
- objective responses ([6]; 15 patients): no objective responses
